An excerpt weighted towards active compounds, which were near 2.3% of everything screened.
ATG4B inhibitor: inhibitors of human ATG4B cysteine protease; ATG4B cleavage of LC3-PLA2, NBD-HPC fluorescence, 1 h; AID 504462; Q9Y4P1; inhibition, % at 8.33 µM; actives 0.51% (n = 340,000); in the data active = inhibition above about 40%
SKN-1 inh: inhibitors of C. elegans SKN-1; actives 0.49% (n = 360,000); AID 624304; inhibition, % at 21.8 µM; C. elegans VP596 Pgst-4::GFP/RFP ratio, acrylamide-induced, 24 h;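 active = interference check ratio from 0.5 to 1.5 plus GFP to RFP signal ratio inhibition reaching or exceeding a fixed threshold, cut at about 30% in these data, passing the limit was not always enough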
MT1-MMP act inh: blocks activation of human MT1-MMP; P50281; HT1080 RFP-PRO-GFP cells, GFP/RFP ratio fluorescence, overnight; percent of plate control window, DMSO zero; GFP/RFP ratio change, % at 20 µM; actives 0.061% (n = 360,000); AID 651647;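 active = GFP/RFP ratio change of at least 30% with cell ATP level not reduced by more than half and red fluorescence within 50% of control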
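Assay system – RFP-PRO-GFP reporter HT1080 cells · Compound dosing – single dose of 20 µM compound, 1% DMSO final · Incubation – overnight compound exposure at 37 °C · Measure – GFP/RFP fluorescence ratio · Benchmarks – DMSO wells and RFP-L50D-GFP cells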
MPTP inh: permeability transition pore inhibition. isolated mouse mitochondria, Ca2+ swelling absorbance, 30 min. inhibition, % at 10 µM. actives 1.4% (n = 360,000). AID 602449;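 active = inhibition of 50% or more, scaled per plate between neutral and stimulator controls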;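 also: 0% = DMSO wells given calcium and 100% = 1 mM EGTA wells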
ATG4B confirm: confirmation of human ATG4B inhibitors | AID 504757 | actives 92% (n = 320) | shares compounds with ATG4B inhibitor | ATG4B protease fluorescent substrate cleavage assay | inhibition, % at 8.33 µM; in the data active = inhibition above about 39%
PLA2 ctr: counter-screen for ATG4B inhibitors: human phospholipase A2; AID 588402; actives 66% (n = 1,600); inhibition, % at 8.33 µM; shares compounds with ATG4B inhibitor; purified PLA2, NBD-C6-HPC fluorescence, 45 min; in the data active = inhibition above about 50%
Target sequence (P04054 whole entry, looked up): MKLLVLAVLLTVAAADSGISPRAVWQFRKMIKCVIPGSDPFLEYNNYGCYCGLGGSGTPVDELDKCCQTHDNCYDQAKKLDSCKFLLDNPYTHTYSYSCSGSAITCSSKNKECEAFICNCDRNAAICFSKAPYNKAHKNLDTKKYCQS
Starred values were filed as active, the others as inactive; . = no result given.

SMILES	ATG4B inhibitor	SKN-1 inh	MT1-MMP act inh	MPTP inh	PLA2 ctr	others
COCC(C)OC(=O)/C(C#N)=C\c1coc2ccc(C)cc2c1=O (stereo not drawn)	62*	4	-5	45	49
COC(=O)c1ccc(C(=O)N2CCCC(Nc3ccc(C(C)C)cc3)C2)nc1 (stereo not drawn)	42*	20	-11	1	42	ATG4B confirm=78*
Cc1ccccc1OCC(=O)Nc1cc(S(=O)(=O)N2CCCCC2)ccc1N1CCN(C)CC1	46*	6	0	-1	50*
Cc1cccc(C)c1NC(=O)COC(=O)c1c2c(nc3ccccc13)/C(=C\c1ccc3c(c1)OCO3)CCC2	44*	15	-252	3	16
Cc1ccc(NC(=O)C(c2ccccc2)C2CCCC2)cc1 (stereo not drawn)	1	-1	-9	46	.
O=C(O)COn1c(-c2ccccc2)nc2ccc([N+](=O)[O-])cc21	-1	27	3	20	.
Cc1cc(C(C)(C)C)nc2[nH]n(-c3ccccc3)c(=O)c12	-7	5	-3	5	.
O=C(CSc1nc2ncc(Br)cc2[nH]1)c1ccc([N+](=O)[O-])cc1	-4	-1	3	36	.
N=C1S/C(=C\c2ccccc2F)C(=O)N1c1ccc(F)cc1	2	-1	0	11	.
O=C(NCCc1ccco1)c1cc(COc2cccc(C(F)(F)F)c2)on1	6	-14	-2	0	.
COc1ccc2oc(C(=O)OCC(=O)N(C)CC(=O)Nc3ccc(C)cc3)c(C)c2c1	-18	5	2	-2	.
O=C(COc1cccc2cccnc12)N1CCc2ccccc21	0	-4	0	-1	.
O=Cc1cccc(OCc2cccc3ccccc23)c1	61*	10	-1	-1	73*
O=C(OCc1cc(Cl)ccc1OC(F)F)c1cncc(Br)c1	52*	1	-3	-5	54*
Cc1ccc(N2C(=O)c3ccccc3C(C)(C)C2=O)cc1	8	9	1	0	.
Cc1nn(Cc2c(F)c(F)c(F)c(F)c2F)c(C)c1NC(=O)c1cccc(COc2ccccc2Cl)c1	63*	10	0	-2	56*
CC(C)(C)c1ccc(-c2nc(C#N)c(N3CCC(C(N)=O)CC3)o2)cc1	56*	7	-1	1	56*
Nc1ccccc1C(O)(Cc1ccccc1)c1ccccc1 (stereo not drawn)	11	5	-1	0	.
Cc1nc(NC(=O)c2ccccc2)sc1-c1csc(NCc2ccccc2)n1	45*	29	-5	1	66*
Cc1ccc(-c2csc3nc(SCC(=O)Nc4ccc(Cl)c(C(=O)O)c4)[nH]c(=O)c23)cc1	78*	14	-7	0	78*
Cc1nn(Cc2c(F)c(F)c(F)c(F)c2F)c(C)c1NC(=O)c1ccc(COc2ccc(Cl)cc2Cl)o1	88*	7	-2	7	85*
Cc1cc(C)n(C(C)Sc2ccccc2)n1 (stereo not drawn)	5	9	0	-3	.
O=C(COc1ccccc1)Nc1ccc(-c2nnc(-c3ccco3)o2)cc1	-10	19	6	1	.
CC1CC(C)CN(C(=O)c2ccc(S(=O)(=O)N3CC(C)CC(C)C3)cc2)C1 (stereo not drawn)	51*	25	-9	2	66*
CCCC1=NN2C(=N)/C(=C\c3cc(C)n(-c4cc(C)cc(C)c4)c3C)C(=O)N=C2S1	58*	16	-41	12	55*
CC(C)N1CCc2c(sc(NC(=O)c3nc4ccccc4s3)c2C(N)=O)C1	2	7	-55	-1	.
COc1ccc2cc(C=NS(=O)(=O)c3ccc(C)cc3)n(C)c2c1	83*	-3	-1	2	75*
CC(=O)Nc1cccc(NC(=O)c2cc(-c3cccnc3)nc3ccc(Br)cc23)c1	-19	12	-14	0	.

Screening data deposited in PubChem by Sanford-Burnham Center for Chemical Genomics.
